Results: ChEMBL document CHEMBL1914395, “Design, synthesis, and biological evaluation of callophycin A and analogues as potential chemopreventive and anticancer agents” (Bioorg Med Chem, 2011)

Experiments:
MCF7 [1] = experiment: Antiproliferative activity against human MCF7 cells assessed as survival at 50 uM after 72 hrs by SRB assay relative to control; format: functional; settings: MCF7, 72 h, read-out: Survival
How it was run: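 MCF7 cells (1 × 10^4 per well) were plated onto compound and kept at 37°C, 5% CO2 for 72 h. Cells were fixed in 10% TCA for 30 min and stained with 0.4% SRB in 1% acetic acid for 30 min. Bound dye was dissolved in 10 mM Tris (pH 10.0) and read at 515 nm. Survival is given as % of DMSO-treated controls, screened at 50 μM.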

Aromatase [2] = target: T1, Aromatase (Homo sapiens, UniProt P11511); experiment: Inhibition of aromatase after 10 mins preincubation by plate reader relative to control
T1 sequence (P11511 whole entry): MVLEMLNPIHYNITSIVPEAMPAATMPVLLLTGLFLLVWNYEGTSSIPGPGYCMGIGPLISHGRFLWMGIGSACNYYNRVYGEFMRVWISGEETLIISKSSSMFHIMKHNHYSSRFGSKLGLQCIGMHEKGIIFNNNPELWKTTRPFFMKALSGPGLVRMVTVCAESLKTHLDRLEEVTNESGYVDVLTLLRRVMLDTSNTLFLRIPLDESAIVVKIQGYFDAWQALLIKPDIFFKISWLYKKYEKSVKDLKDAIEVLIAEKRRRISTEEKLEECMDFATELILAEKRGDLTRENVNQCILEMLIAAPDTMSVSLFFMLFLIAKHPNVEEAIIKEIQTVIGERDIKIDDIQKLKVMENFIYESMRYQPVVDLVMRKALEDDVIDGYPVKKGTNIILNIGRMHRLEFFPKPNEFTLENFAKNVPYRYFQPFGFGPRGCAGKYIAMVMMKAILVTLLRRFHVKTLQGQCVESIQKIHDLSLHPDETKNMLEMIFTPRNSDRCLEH

[3] = target: NAD(P)H dehydrogenase [quinone] 1 (Mus musculus) (UniProt Q64669); experiment: Induction of quinone reductase 1 activity in mouse Hepa-1c1c7 cells assessed as cell survival at 50 uM by MTT assay relative to control; format: cell-based
HEK293 [4] = experiment: Inhibition of TNF-alpha-induced NFkappaB activation in human HEK293 cells at 50 uM after 6 hrs by luciferase assay relative to control; format: cell-based
How it was run: (§1)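 Cells incubated 6 h with TNFα plus test compound, then luciferase activity measured. Results expressed as percent of TNFα-treated control. Screening concentration 50 μM.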

[5] = target: NAD(P)H dehydrogenase [quinone] 1 (Mus musculus) (UniProt Q64669); experiment: Induction of quinone reductase 1 activity in mouse Hepa-1c1c7 cells at 50 uM by MTT assay relative to untreated control; format: cell-based
How it was run: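 Hepa 1c1c7 murine hepatoma cells treated with compound at 50 μM. QR1 measured by NADPH-dependent, menadiol-mediated reduction of MTT to formazan. Protein measured by crystal violet staining of identical plates. Specific activity is nmol formazan per mg protein per min. Induction ratio is treated versus DMSO-treated control.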

[6] = target: T2, Nitric oxide synthase, inducible (Mus musculus) (UniProt P29477); experiment: Inhibition of iNOS-mediated nitric oxide production in LPS-stimulated mouse RAW 264.7 cells at 50 uM pretreated 15 mins before LPS challenge measured after 20 hrs relative to control; format: cell-based
T2 sequence (whole entry): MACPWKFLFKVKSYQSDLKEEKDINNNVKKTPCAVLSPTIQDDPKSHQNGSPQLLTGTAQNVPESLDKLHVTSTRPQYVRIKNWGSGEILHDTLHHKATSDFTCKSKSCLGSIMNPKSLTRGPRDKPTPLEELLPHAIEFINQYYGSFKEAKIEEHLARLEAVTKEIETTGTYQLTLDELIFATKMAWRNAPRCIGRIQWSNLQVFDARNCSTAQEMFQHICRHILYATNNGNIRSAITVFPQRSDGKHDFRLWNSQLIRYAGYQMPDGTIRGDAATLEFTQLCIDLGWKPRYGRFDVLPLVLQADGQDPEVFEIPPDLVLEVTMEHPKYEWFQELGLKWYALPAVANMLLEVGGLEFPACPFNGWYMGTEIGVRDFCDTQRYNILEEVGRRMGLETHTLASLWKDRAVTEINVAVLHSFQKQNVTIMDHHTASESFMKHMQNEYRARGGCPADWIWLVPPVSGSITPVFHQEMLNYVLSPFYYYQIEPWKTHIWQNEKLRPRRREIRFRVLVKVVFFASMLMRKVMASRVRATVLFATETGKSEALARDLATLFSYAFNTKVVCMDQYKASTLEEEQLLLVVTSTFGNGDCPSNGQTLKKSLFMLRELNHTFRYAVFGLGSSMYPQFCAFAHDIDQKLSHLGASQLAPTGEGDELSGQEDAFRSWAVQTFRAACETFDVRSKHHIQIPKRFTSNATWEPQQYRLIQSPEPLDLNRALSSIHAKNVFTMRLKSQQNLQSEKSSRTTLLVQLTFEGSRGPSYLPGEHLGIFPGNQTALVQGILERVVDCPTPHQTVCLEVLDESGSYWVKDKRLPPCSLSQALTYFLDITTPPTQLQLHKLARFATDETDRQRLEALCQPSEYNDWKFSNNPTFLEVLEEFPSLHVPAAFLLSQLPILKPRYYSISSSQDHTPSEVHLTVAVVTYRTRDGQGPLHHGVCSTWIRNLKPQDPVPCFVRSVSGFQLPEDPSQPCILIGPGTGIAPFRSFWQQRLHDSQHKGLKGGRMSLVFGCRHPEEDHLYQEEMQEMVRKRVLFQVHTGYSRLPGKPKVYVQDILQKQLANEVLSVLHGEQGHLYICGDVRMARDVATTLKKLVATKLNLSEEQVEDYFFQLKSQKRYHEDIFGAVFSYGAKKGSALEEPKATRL
How it was run: (§2)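 RAW 264.7 cells cultured 24 h at 37°C, then given serially diluted compounds for 15 min before LPS (1 μg/mL) for 20 h. Nitrite in the medium measured with Griess reagent at 540 nm against a sodium nitrite standard curve. Cytotoxicity checked by SRB under the same conditions.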

Aromatase [7] = target: T1, Aromatase; experiment: Inhibition of aromatase at 50 uM after 10 mins preincubation by plate reader relative to control
How it was run: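 CYP19 enzyme. Compound pre-incubated 10 min with an NADPH-regenerating system (NADP+, glucose 6-phosphate, G6PDH, MgCl2, albumin) in 50 mM potassium phosphate pH 7.4. Enzyme and 0.4 μM dibenzylfluorescein substrate then added, 30 min at 37 °C. Quenched with 2 N NaOH and incubated a further 2 h at 37 °C. Fluorescence read at ex 485/em 530 nm. Compound tested at 50 μM.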

HEK293 [8] = experiment: Inhibition of TNF-alpha-induced NFkappaB activation in human HEK293 cells assessed as cell survival at 50 uM after 6 hrs by luciferase assay relative to control; format: cell-based
[9] = target: T2, Nitric oxide synthase, inducible (Mus musculus); experiment: Inhibition of iNOS-mediated nitric oxide production in LPS-stimulated mouse RAW 264.7 cells assessed as cell survival at 50 uM pretreated 15 mins before LPS challenge measured after 20 hrs relative to control; format: cell-based
How it was run: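 RAW 264.7 cells were incubated at 37°C, 5% CO2 for 24 h. They were then exposed to compound for 15 min before LPS (1 μg/mL) was added for 20 h. Cytotoxicity was measured by SRB staining under the same conditions. Survival is expressed as % relative to vehicle-treated controls at 50 μM.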

[10] = target: NAD(P)H dehydrogenase [quinone] 1 (Mus musculus) (UniProt Q64669); experiment: Induction of quinone reductase 1 in mouse Hepa 1c1c7 cells assessed as concentration of compound required to double enzyme activity by MTT assay; format: cell-based
How it was run: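 Dose-response in Hepa 1c1c7 cells, run for substances with induction ratio >2 at 50 μM. QR1 activity measured as menadiol-mediated, NADPH-dependent MTT reduction to formazan, normalised to crystal violet protein content. CD is the concentration that doubles specific activity relative to DMSO control.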

[11] = Inhibition of TNF-alpha-induced NFkappaB activation in human HEK293 cells after 6 hrs by luciferase assay; format: cell-based; settings: HEK293, 6 h; how it was run: as §1
MCF7 [12] = experiment: Antiproliferative activity against human MCF7 cells after 72 hrs by SRB assay; format: functional, cell-based; settings: MCF7, 72 h
How it was run: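 MCF7 cells, 1 × 10^4 per well, plated directly onto compounds and incubated 72 h at 37°C, 5% CO2. Fixed with 10% TCA, stained with 0.4% SRB in 1% acetic acid. Bound dye dissolved in 10 mM Tris pH 10.0, absorbance read at 515 nm. Survival expressed relative to DMSO-treated controls.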

[13] = target: T3, Nitric oxide synthase, inducible (Mus musculus, UniProt P29477); experiment: Inhibition of iNOS-mediated nitric oxide production in LPS-stimulated mouse RAW 264.7 cells pretreated 15 mins before LPS challenge measured after 20 hrs relative to control; format: cell-based; how it was run: as §2
T3 sequence (P29477 whole entry): T2 sequence (whole entry)

Chain of NAD(P)H dehydrogenase [quinone] 1 (Mus musculus) (Q64669 whole entry): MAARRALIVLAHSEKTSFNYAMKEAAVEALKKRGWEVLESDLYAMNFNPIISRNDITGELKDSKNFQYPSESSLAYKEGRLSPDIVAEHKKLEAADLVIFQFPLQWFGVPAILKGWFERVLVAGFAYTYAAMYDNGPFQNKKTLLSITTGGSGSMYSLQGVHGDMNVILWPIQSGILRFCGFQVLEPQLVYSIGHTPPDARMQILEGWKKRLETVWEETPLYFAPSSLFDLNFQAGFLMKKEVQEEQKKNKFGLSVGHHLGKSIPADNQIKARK

Row | SMILES | viability at 50 µM (MCF7 [1]) [%] | IC50 (Aromatase [2]) [µM] | Survival [3] [%] | inhibition (HEK293 [4]) [%] | Ratio [5] | inhibition [6] [%] | inhibition at 50 µM (Aromatase [7]) [%] | Survival (HEK293 [8]) [%] | Survival [9] [%] | CD [10] [µM] | IC50 [11] [µM] | IC50 (MCF7 [12]) [µM] | IC50 [13] [µM]
1 | O=C(O)[C@@H]1Cc2c([nH]c3ccccc23)CN1Cc1ccc(O)cc1 | 85.2 | 10.5 | 88.3 | 55 | 1.7 | 16 | 57.9 | 102 | 90.3 | – | – | – | –
2 | COC(=O)[C@@H]1Cc2c([nH]c3ccccc23)CN1CC1CC1 | 85.6 | 58.6 | 68.6 | 54.1 | 2.2 | 23.5 | 47.7 | 152 | 99.8 | 34 | – | – | –
3 | COC(=O)[C@@H]1Cc2c([nH]c3ccccc23)CN1C(=O)NC(C)C | 71 | 47.3 | 61.2 | 69 | 2.9 | 37.8 | 54 | 117 | 94.3 | 6.4 | 26.5 | – | –
4 | COC(=O)[C@@H]1Cc2c([nH]c3ccccc23)CN1C(=O)NC12CC3CC(CC(C3)C1)C2 | 37.6 | – | 78.1 | 60.7 | 0.9 | 64.1 | 30.3 | 139 | 66.7 | – | 10.2 | 36.9 | 13.4
5 | COC(=O)[C@H]1Cc2c([nH]c3ccccc23)CN1S(=O)(=O)c1ccc(Br)cc1 | 30.6 | – | 83.7 | 43.7 | 2.1 | 3.8 | 35.5 | 154 | 89.7 | 29.7 | – | 42.1 | –
6 | COC(=O)[C@H]1Cc2c([nH]c3ccccc23)CN1C(=O)NCCc1ccccc1 | 4.3 | – | 51.7 | 81.7 | 1.5 | 66.2 | 24.6 | 108 | 66.1 | – | 13.3 | 27.7 | 11
7 | COC(=O)[C@H]1Cc2c([nH]c3ccccc23)CN1S(C)(=O)=O | 90.9 | 68.1 | 86.3 | 42.2 | 1.6 | 12.9 | 40.2 | 158 | 79.9 | – | – | – | –
8 | CCCCCNC(=O)N1Cc2[nH]c3ccccc3c2C[C@H]1C(=O)OC | 40.3 | – | 7.8 | 35.5 | 4.9 | 8.7 | -0.04 | 110 | 94.9 | 3.8 | – | 38.4 | –
9 | COC(=O)[C@@H]1Cc2c([nH]c3ccccc23)CN1S(=O)(=O)c1ccc(C)cc1 | 19 | 63.2 | 61 | 6 | 1.3 | 73.8 | 41.7 | 171 | 116 | – | – | 37 | 22.6
10 | COC(=O)[C@@H]1Cc2c([nH]c3ccccc23)CN1C(=O)NCCc1ccccc1 | 1.3 | – | 59.6 | 87.7 | 0.5 | 48.2 | 31.8 | 94.6 | 68.9 | – | 16.9 | 25.4 | –
11 | COC(=O)[C@H]1Cc2c([nH]c3ccccc23)CN1C(=O)NC12CC3CC(CC(C3)C1)C2 | 9.9 | – | 30.6 | 36.5 | 0.4 | 64.7 | 39.9 | 110 | 63.2 | – | – | 14.7 | 11.7
12 | COC(=O)[C@@H]1Cc2c([nH]c3ccccc23)CN1Cc1ccc(O)cc1 | 94.7 | 57.4 | 91.7 | 47.8 | 1.3 | 62.1 | 46.1 | 96 | 75.5 | – | – | – | 38.8
13 | COC(=O)[C@H]1Cc2c([nH]c3ccccc23)CN1C(=O)NC1CCCCC1 | 5.3 | – | 71.8 | 20.9 | 1 | 55 | 24.4 | 101 | 83.8 | – | – | 18.4 | 41.6
14 | C=CCOC(=O)N1Cc2[nH]c3ccccc3c2C[C@H]1C(=O)OC | 70.4 | 44.8 | 83.4 | 33.3 | 1.9 | 8.5 | 54.6 | 191 | 94.2 | – | – | – | –
